As usually defined, the viability is a read-out of living cells in per cent, often relative to untreated cells. Usually inhibition stands for the change of the read-out against control, counted positive when it falls.

Results on 14 compounds are retold here after PubChem BioAssay.

Structures are written as SMILES. Calls of active or inactive are those of the source.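 Rule for the calls, unless noted: active = Her2 level under about 52% in both replicate screens, with viability over 70% of control (limit read from the data); inconclusive = Her2 under the limit in one screen only, or viability under 70%; inactive = Her2 level above the set limit.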

Test [1] in a line: reducers of endogenous Her2 protein level, primary screen, SKBR3 breast tumor cells, AlphaScreen, ATP viability (AID 461).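 For Her2 level: lower value means less Her2 protein in the cells.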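 For viability: percent of carrier control wells set as 100% viability.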 The note with it: 18-24 h, measured here: SKBR3 viability, ATP luminescence, at 10 µM.
Test [2] concerns the target Receptor tyrosine-protein kinase erbB-2 (Homo sapiens) (UniProt P04626). The description is as above. The note with it: 18-24 h, at 10 µM, stronger effect = lower value.
Test [3] is described as follows: SK-BR-3 cell growth inhibitors, pilot screen, 24 h, human (AID 572;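 active = viability at or below 10% of carrier control in both of two separate runs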;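 note: compound exposure lasted between 18 and 24 h rather than exactly 24 h; 100% = carrier-treated control wells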). The settings on record: SK-BR-3 viability, CellTiter-Glo luminescence, at 10 µM, stronger effect = lower value.
Test [4] in a line: HUVEC growth inhibition – cell-based, human, primary screen (AID 575;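 active = viability at or below 30% in both replicate assays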;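 note: 100% = median of untreated cell wells with 0.1% DMSO on each plate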). The note with it: HUVEC proliferation, CellTiter-Glo luminescence, 72 h; at 10 µM; stronger effect = lower value. The gist of the method: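 system = HUVEC primary cells | amount = 1250 cells/well | buffer or medium = supplemented EBM, 2% fetal bovine serum | dosing = single-point 10 µM, DMSO 0.1% final | times = 72 h compound incubation | detection = CTG luminescence | read-out = % viability relative to median vehicle-well signal on each plate | control set = vehicle and MePR control wells | format = collagen-coated 384-well format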
On the technique in general: Cellular ATP, detected with luciferase, serves as a proxy for viable cell number.

Test [5] is described as follows: growth inhibitors of H69AR lung tumor, primary screen, human, duplicate replicates (AID 580;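 active = viability at or under a set limit in both replicates, limit being median viability minus 3 SD, cut at about 48% in these data, passing the limit was not always enough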;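 note: 100% = mean luminescence of untreated wells and 0% = no signal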). The settings on record: H69AR lung tumor cells viability, ATP luminescence, 72 h; at 10 µM; stronger effect = lower value.
A short description of test [6]: reversal of MRP1-mediated doxorubicin resistance, pilot screen, H69AR cells, doxorubicin co-treatment (AID 601;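 active = viability loss from added drug above about 55%, and viability with drug at most 40%, in both replicates, limit read from the data, passing the limit was not always enough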). The settings on record: CellTiter-Glo, 72 h, at 10 µM; for differential viability (reversal): stronger effect = higher value.
The nature of test [7]: 384-well plate pilot, post-Golgi transport modulator project, inhibition of yeast transport mutant growth (AID 636; in the data active = inhibition above about 31%). The settings on record: absorbance 615 nm, about 18 h, stronger effect = higher value.
The nature of test [8]: growth suppression of yeast trafficking mutant, preliminary HTS, modulators of trafficking downstream of Golgi apparatus project, 1536-format plate, OD 615 nm (AID 637; in the data active = inhibition above about 30%). The settings on record: yeast transport mutant growth, absorbance 615 nm, 18 h; stronger effect = higher value.
[9] abbreviates: H69AR cells + 2 uM doxorubicin, measured here: viability with 2 uM doxorubicin, stronger effect = lower value.
Setting [10] is: H69AR cells, compound alone cytotoxicity.

Sequence of Receptor tyrosine-protein kinase erbB-2 (Homo sapiens) (P04626 whole entry, looked up): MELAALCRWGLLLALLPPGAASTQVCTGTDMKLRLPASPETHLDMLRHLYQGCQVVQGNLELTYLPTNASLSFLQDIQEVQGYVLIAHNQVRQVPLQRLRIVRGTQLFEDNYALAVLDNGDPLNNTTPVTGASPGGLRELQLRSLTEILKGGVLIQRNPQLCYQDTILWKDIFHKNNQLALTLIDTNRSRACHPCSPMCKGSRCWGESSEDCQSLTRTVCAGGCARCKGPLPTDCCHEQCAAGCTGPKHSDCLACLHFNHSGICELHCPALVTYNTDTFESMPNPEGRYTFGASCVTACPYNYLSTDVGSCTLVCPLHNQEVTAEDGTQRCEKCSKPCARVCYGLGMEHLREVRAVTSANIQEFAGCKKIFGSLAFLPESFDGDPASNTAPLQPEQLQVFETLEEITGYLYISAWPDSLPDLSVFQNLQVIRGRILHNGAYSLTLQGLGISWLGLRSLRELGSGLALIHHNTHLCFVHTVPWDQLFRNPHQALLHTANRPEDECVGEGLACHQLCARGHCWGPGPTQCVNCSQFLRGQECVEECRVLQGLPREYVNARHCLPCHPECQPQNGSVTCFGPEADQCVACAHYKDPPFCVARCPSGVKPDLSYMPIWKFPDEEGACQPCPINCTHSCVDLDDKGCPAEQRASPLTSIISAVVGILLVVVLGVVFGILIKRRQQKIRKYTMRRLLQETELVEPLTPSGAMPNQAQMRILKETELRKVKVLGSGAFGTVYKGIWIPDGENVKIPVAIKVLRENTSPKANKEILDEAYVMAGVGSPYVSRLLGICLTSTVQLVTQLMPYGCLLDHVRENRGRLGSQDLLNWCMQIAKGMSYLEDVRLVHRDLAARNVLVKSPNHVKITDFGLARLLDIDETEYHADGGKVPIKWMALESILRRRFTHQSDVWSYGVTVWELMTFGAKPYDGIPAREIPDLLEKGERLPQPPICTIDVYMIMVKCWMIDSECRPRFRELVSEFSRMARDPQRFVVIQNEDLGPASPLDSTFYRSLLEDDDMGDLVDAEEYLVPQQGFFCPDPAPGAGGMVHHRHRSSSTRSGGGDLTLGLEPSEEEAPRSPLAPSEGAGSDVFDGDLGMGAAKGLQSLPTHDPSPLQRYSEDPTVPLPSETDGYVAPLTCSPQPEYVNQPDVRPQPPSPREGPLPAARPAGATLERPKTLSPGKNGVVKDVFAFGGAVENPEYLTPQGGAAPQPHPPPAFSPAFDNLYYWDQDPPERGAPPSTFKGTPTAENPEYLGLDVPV

In the case of `COc1cccc(-c2noc(-c3cccs3)n2)c1`, the viability in test [1] was 96.5%; in test [3], 96.5% (inactive); in test [4], 75.1% (inactive); in test [5], 81.5% (inactive); in test [6] (setting [9]) it was 111%; in test [6] (setting [10]), 81.5%. For the same compound, in test [2], the Her2 level was 87% (inactive). Moreover, the differential viability (reversal) in test [6] (H69AR cells + 2 uM doxorubicin) is -29.2% (inactive). In addition, the inhibition was 2.08% (inactive) in test [7] and -4.29% (inactive) in test [8].

On to `O=C1C(Cl)=C(N2CCOCC2)C(=O)N1CCc1ccccc1`, for which the viability is 104% in test [1]; 104% (inactive) in test [3]; 89.3% (inactive) in test [4]; 71.3% (inactive) in test [5]; 71.3% in test [6] (setting [9]); 71.3% in test [6] (setting [10]). Further, the Her2 level in test [2] was 84% (inactive). The differential viability (reversal) in test [6] (H69AR cells + 2 uM doxorubicin) is 0.02% (inactive). The inhibition in test [7] was -6.27% (inactive); in test [8], -1.11% (inactive).

Regarding `CCn1cc(C2=NOC(C(=O)Nc3cc(C)nn3-c3ccccc3)C2)c(C)n1` (stereo not given), the viability in test [1] is 89.5%; in test [3], 89.5% (inactive); in test [4], 101% (inactive); in test [5], 101% (inactive); in test [6] (setting [9]), 93%; in test [6] (setting [10]) it was 101%. Besides, in test [2], the Her2 level is 88.5% (inactive). Also, in test [6] (H69AR cells + 2 uM doxorubicin), the differential viability (reversal) is 8.29% (inactive). Further, the inhibition in test [7] is -1.18% (inactive); in test [8], -8.25% (inactive).

On to `CC(=O)c1cc2c(=O)c3cc(C)ccc3oc2nc1C`, for which the viability in test [1] was 102%; in test [3], 102% (inactive); in test [4] it was 68.4% (inactive); in test [5] it was 72.5% (inactive); in test [6] (setting [9]) it was 79.9%; in test [6] (setting [10]) it was 72.5%. Besides, the Her2 level in test [2] is 72.5% (inactive). Further, the differential viability (reversal) in test [6] (H69AR cells + 2 uM doxorubicin) is -7.35% (inactive). Moreover, the inhibition in test [7] was -2.89% (inactive); in test [8], -1.43% (inactive).

Consider `CCOC(=O)C1CCN(C(c2cc3cc(C)cc(C)c3[nH]c2=O)c2nnnn2C2CCCCC2)CC1` (stereo not given), for which the viability in test [1] was 69.5%; in test [3], 69.5% (inactive); in test [4], 57.3% (inactive); in test [5] it was 62.8% (inactive); in test [6] (setting [9]), 57.2%; in test [6] (setting [10]), 62.8%. Further, the Her2 level in test [2] was 80% (inactive). Further, the differential viability (reversal) in test [6] (H69AR cells + 2 uM doxorubicin) was 5.56% (inactive). Further, the inhibition is -2.6% (inactive) in test [7] and 2.38% (inactive) in test [8].

Turning to `CCCc1nn(CCc2ccccn2)c(N)c1CC`, the viability in test [1] was 114%; in test [3] it was 114% (inactive); in test [4], 89.4% (inactive); in test [5], 96.5% (inactive); in test [6] (setting [9]) it was 93.5%; in test [6] (setting [10]), 96.5%. The Her2 level in test [2] is 91% (inactive). In addition, in test [6] (H69AR cells + 2 uM doxorubicin), the differential viability (reversal) was 3.08% (inactive). Also, the results for the inhibition in test [7] and in test [8] were -6% (inactive) and 0.66% (inactive), respectively.

On to `CC1Cc2ccccc2N1C(=O)CSc1nnc2n1C(C)(C)Cc1ccccc1-2` (stereo not given), for which the viability in test [1] is 79%; in test [3], 79% (inactive); in test [4] it was 71.8% (inactive); in test [5] it was 82.4% (inactive); in test [6] (setting [9]), 90.4%; in test [6] (setting [10]), 82.4%. The Her2 level in test [2] is 105% (inactive). Also, in test [6] (H69AR cells + 2 uM doxorubicin), the differential viability (reversal) was -7.96% (inactive). Also, the inhibition is -6.4% (inactive) in test [7] and -7.3% (inactive) in test [8].

Take `CC(C)=CCCC(C)NC(=O)NC1CCCCC1` (stereo not given): the viability was 91% in test [1]; 91% (inactive) in test [3]; 106% (inactive) in test [4]; 107% (inactive) in test [5]; 88.6% in test [6] (setting [9]); 107% in test [6] (setting [10]). For the same compound, the Her2 level in test [2] is 94% (inactive). Besides, the differential viability (reversal) in test [6] (H69AR cells + 2 uM doxorubicin) was 18% (inactive). In addition, the inhibition in test [7] is -5.33% (inactive); in test [8], 2.74% (inactive).

Consider `COc1ccc(-c2noc(CSc3nc(N)c(-c4ccccc4)c(=O)[nH]3)n2)cc1OC`, for which the viability in test [1] was 106%; in test [3], 106% (inactive); in test [4], 94.6% (inactive); in test [5], 84.7% (inactive); in test [6] (setting [9]), 85.4%; in test [6] (setting [10]), 84.7%. For the same compound, in test [2], the Her2 level was 94.5% (inactive). Besides, the differential viability (reversal) in test [6] (H69AR cells + 2 uM doxorubicin) was -0.7% (inactive). In addition, the results for the inhibition in test [7] and in test [8] were -4.13% (inactive) and -3.97% (inactive), respectively.

For the compound `COCCOC(=O)c1c(C)oc2ccc(NS(=O)(=O)c3ccc(F)cc3)cc12`, the viability in test [1] is 85.5%; in test [3] it was 85.5% (inactive); in test [4], 93% (inactive); in test [5], 90.5% (inactive); in test [6] (setting [9]) it was 95.2%; in test [6] (setting [10]), 90.5%. The Her2 level in test [2] was 90.5% (inactive). Further, the differential viability (reversal) in test [6] (H69AR cells + 2 uM doxorubicin) is -4.71% (inactive). In addition, the inhibition is -2.43% (inactive) in test [7] and 2.7% (inactive) in test [8].

In the case of `CC(C)(C)c1ccc(C(=O)Nc2cnccn2)cc1`, the viability in test [1] is 79.5%; in test [3], 79.5% (inactive); in test [4], 98.1% (inactive); in test [5], 100% (inactive); in test [6] (setting [9]), 81.5%; in test [6] (setting [10]) it was 100%. In addition, the Her2 level in test [2] is 114% (inactive). For the same compound, the differential viability (reversal) in test [6] (H69AR cells + 2 uM doxorubicin) was 18.8% (inactive). For the same compound, the inhibition in test [7] is -4.87% (inactive); in test [8], 0.67% (inactive).

For `Cc1ccc(/C=c2\sc3nc(-c4ccccc4Br)nn3c2=O)o1`, the viability is 89% in test [1]; 89% (inactive) in test [3]; 110% (inactive) in test [4]; 95.5% (inactive) in test [5]; 89% in test [6] (setting [9]); 95.5% in test [6] (setting [10]). The Her2 level in test [2] was 85% (inactive). Further, in test [6] (H69AR cells + 2 uM doxorubicin), the differential viability (reversal) is 6.48% (inactive). Besides, the inhibition in test [7] is -7.47% (inactive); in test [8], 10.7% (inactive).

Regarding `CN(c1ccccc1)S(=O)(=O)c1ccc(C(=O)OCC(=O)N2CCOCC2)cc1`, the viability in test [1] was 106%; in test [3] it was 106% (inactive); in test [4], 106% (inactive); in test [5], 111% (inactive); in test [6] (setting [9]) it was 89.4%; in test [6] (setting [10]) it was 111%. Also, in test [2], the Her2 level is 85.5% (inactive). For the same compound, in test [6] (H69AR cells + 2 uM doxorubicin), the differential viability (reversal) is 21.5% (inactive). Moreover, the figures for the inhibition in test [7] and in test [8] were -5.41% (inactive) and 3.17% (inactive), respectively.

Consider `Cn1c(=O)c2c(nc(NCc3ccc4c(c3)OCO4)n2Cc2ccccc2F)n(C)c1=O`, for which the viability in test [1] is 82%; in test [3], 82% (inactive); in test [4], 105% (inactive); in test [5] it was 76% (inactive); in test [6] (setting [9]), 84%; in test [6] (setting [10]), 76%. In test [2], the Her2 level is 60% (inactive). In addition, in test [6] (H69AR cells + 2 uM doxorubicin), the differential viability (reversal) was -8.01% (inactive). The inhibition in test [7] was -3.65% (inactive); in test [8] it was 7.3% (inactive).
